Each block holds one molecule with its values, some of them ahead of it.
How the values were obtained:
[1] = AUC in hyperglycemic Balb/c mouse plasma at greater than 0.58 mg/kg measured upto 60 mins; format: ADME, organism-based; parameters: dose 0.58 mg/kg, time <=60
[2] = Drug metabolism in human hepatocytes assessed as O-dealkylation by measuring 4-((2,3-dihydrospiro[indene-1,4'-piperidine]-1'-yl)methyl)benzoic acid metabolite formation by LC-MS/MS analysis; format: ADME, cell-based, Hepatocyte
[3] = Drug metabolism in rat hepatocytes assessed as O-dealkylation by measuring 4-((2,3-dihydrospiro[indene-1,4'-piperidine]-1'-yl)methyl)benzoic acid metabolite formation by LC-MS/MS analysis; format: ADME, cell-based, Hepatocyte
[4] = Drug metabolism in mouse hepatocytes assessed as O-dealkylation by measuring 4-((2,3-dihydrospiro[indene-1,4'-piperidine]-1'-yl)methyl)benzoic acid metabolite formation by LC-MS/MS analysis; format: ADME, cell-based, Hepatocyte
[5] = Clearance in mouse plasma at 10 mg/kg, po or 1 mg/kg, iv by LC/MS/MS analysis; format: ADME, organism-based
Summary of the method: (§1)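 Dosing was oral and intravenous in mice, rats or beagle dogs. Blood was drawn at set time points into EDTA and processed to plasma. Plasma was assayed by LC/MS/MS. Clearance, Cmax and terminal half-life were derived by noncompartmental analysis.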

[6] = Clearance in rat plasma at 10 mg/kg, po or 3 mg/kg, iv by LC/MS/MS analysis; format: ADME, organism-based; summary of the method: as §1
[7] = Clearance in dog plasma at 5 mg/kg, po or 1 mg/kg, iv by LC/MS/MS analysis; format: ADME, organism-based, Canis lupus familiaris; summary of the method: as §1
[8] = Volume of distribution at steady state in mouse at 10 mg/kg, po or 1 mg/kg, iv by LC/MS/MS analysis; format: ADME, organism-based; conditions: in vivo, read-out: Vdss
Summary of the method: (§2)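 Mice, rats and beagle dogs dosed; blood drawn at set times into EDTA, processed to plasma and assayed by LC/MS/MS. Parameters (clearance, Vdss, terminal half-life, Cmax, Tmax, oral bioavailability) derived by noncompartmental analysis.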

[9] = Volume of distribution at steady state in rat at 10 mg/kg, po or 3 mg/kg, iv by LC/MS/MS analysis; format: ADME, organism-based; conditions: in vivo, read-out: Vdss; summary of the method: as §2
[10] = Volume of distribution at steady state in dog at 5 mg/kg, po or 1 mg/kg, iv by LC/MS/MS analysis; format: ADME, organism-based, Canis lupus familiaris; conditions: in vivo, read-out: Vdss; summary of the method: as §2
[11] = Half-life in rat at 10 mg/kg, po or 3 mg/kg, iv by LC/MS/MS analysis; format: ADME, organism-based; conditions: in vivo; summary of the method: as §2
[12] = Cmax in mouse plasma at 10 mg/kg, po or 1 mg/kg, iv by LC/MS/MS analysis; format: ADME, organism-based; parameters: dose 10 mg/kg; summary of the method: as §1
[13] = Cmax in rat plasma at 10 mg/kg, po or 3 mg/kg, iv by LC/MS/MS analysis; format: ADME, organism-based; parameters: dose 10 mg/kg; summary of the method: as §1
[14] = Cmax in dog plasma at 5 mg/kg, po or 1 mg/kg, iv by LC/MS/MS analysis; format: ADME, organism-based, Canis lupus familiaris; parameters: dose 5 mg/kg; summary of the method: as §1
[15] = Tmax in mouse at 10 mg/kg, po or 1 mg/kg, iv by LC/MS/MS analysis; format: ADME, organism-based; conditions: in vivo; summary of the method: as §2
[16] = Tmax in rat at 10 mg/kg, po or 3 mg/kg, iv by LC/MS/MS analysis; format: ADME, organism-based; conditions: in vivo; summary of the method: as §2
[17] = Tmax in dog at 5 mg/kg, po or 1 mg/kg, iv by LC/MS/MS analysis; format: ADME, organism-based, Canis lupus familiaris; conditions: in vivo; summary of the method: as §2
[18] = Oral bioavailability in mouse at 10 mg/kg by LC/MS/MS analysis; format: ADME, organism-based; conditions: in vivo; summary of the method: as §2
[19] = Oral bioavailability in dog at 5 mg/kg by LC/MS/MS analysis; format: ADME, organism-based, Canis lupus familiaris; conditions: in vivo; summary of the method: as §2
[20] = Elimination half-life in dog plasma at 5 mg/kg, po or 1 mg/kg, iv by LC/MS/MS analysis; format: ADME, organism-based, Canis lupus familiaris; summary of the method: as §1
[21] = Drug metabolism in dog plasma assessed as O-dealkylation metabolite formation by LC-MS/MS analysis; format: ADME, cell-free, Canis lupus familiaris
[22] = AUC in hyperglycemic Balb/c mouse plasma at […] measured upto 60 mins; format: ADME, organism-based
[23] = Drug metabolism in rat hepatocytes assessed as oxidation by LC-MS/MS analysis; format: ADME, cell-based, Hepatocyte
[24] = AUC in hyperglycemic Balb/c mouse plasma at 5.6 mg/kg measured upto 60 mins; format: ADME, organism-based; parameters: dose 5.6 mg/kg, time <=60
[25] = Drug metabolism in mouse hepatocytes assessed as demethylation by LC-MS/MS analysis; format: ADME, cell-based, Hepatocyte
[26] = Drug metabolism in rat hepatocytes assessed as demethylation by LC-MS/MS analysis; format: ADME, cell-based, Hepatocyte
[27] = Drug metabolism in dog hepatocytes assessed as demethylation by LC-MS/MS analysis; format: ADME, cell-based, Canis lupus familiaris, Hepatocyte
[28] = AUC in hyperglycemic Balb/c mouse plasma at 5 mg/kg measured upto 60 mins; format: ADME, organism-based; parameters: dose 5 mg/kg, time <=60
[29] = Drug metabolism in dog plasma assessed as conjugation with glucuronide metabolite formation by LC-MS/MS analysis; format: ADME, cell-free, Canis lupus familiaris
[30] = Cmax in type 2 diabetic mellitus human at 270 mg, po administered as single dose; format: ADME, organism-based; parameters: route oral, dose 270 mg; conditions: in vivo
Summary of the method: (§3)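 Type 2 diabetic subjects each received a single oral dose. Plasma drug levels were followed over time. Parameters were derived by noncompartmental analysis and reported as geometric means with CV%. CL/F is apparent total clearance and Vz/F is apparent terminal-phase volume.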

[31] = Apparent volume of distribution in type 2 diabetic mellitus human at 270 mg, po administered as single dose; format: ADME, organism-based; conditions: in vivo, read-out: Vz/F; summary of the method: as §3
[32] = Cmax in type 2 diabetic mellitus human at 540 mg, po administered as single dose; format: ADME, organism-based; parameters: route oral, dose 540 mg; conditions: in vivo; summary of the method: as §3
[33] = Tmax in type 2 diabetic mellitus human at 540 mg, po administered as single dose; format: ADME, organism-based; conditions: in vivo
Summary of the method: (§4)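 Single oral dose given to type 2 diabetic subjects; plasma drug levels followed over time. Cmax, Tmax, terminal half-life, AUC(0−∞), CL/F and Vz/F obtained by noncompartmental analysis and reported as geometric means with CV%.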

[34] = Half life in type 2 diabetic mellitus human at 540 mg, po administered as single dose; format: ADME, organism-based; conditions: in vivo
[35] = AUC ( 0 to infinity) in type 2 diabetic mellitus human at 540 mg, po administered as single dose; format: ADME, organism-based; parameters: route oral, time infinity, dose 540 mg; conditions: in vivo; summary of the method: as §3
[36] = Cmax in type 2 diabetic mellitus human at 1080 mg, po administered as single dose; format: ADME, organism-based; parameters: route oral, dose 1080 mg; conditions: in vivo; summary of the method: as §3
[37] = Tmax in type 2 diabetic mellitus human at 1080 mg, po administered as single dose; format: ADME, organism-based; conditions: in vivo; summary of the method: as §4
[38] = Half life in type 2 diabetic mellitus human at 1080 mg, po administered as single dose; format: ADME, organism-based; conditions: in vivo; summary of the method: as §3
[39] = AUC ( 0 to infinity) in type 2 diabetic mellitus human at 1080 mg, po administered as single dose; format: ADME, organism-based; parameters: time infinity, route oral, dose 1080 mg; conditions: in vivo; summary of the method: as §3
[40] = Apparent volume of distribution in type 2 diabetic mellitus human at 1080 mg, po administered as single dose; format: ADME, organism-based; conditions: in vivo, read-out: Vz/F; summary of the method: as §3
[41] = AUC in hyperglycemic Balb/c mouse plasma at 3.67 mg/kg measured upto 60 mins; format: ADME, organism-based; parameters: dose 3.67 mg/kg, time <=60
[42] = Drug distribution in C57BL/6 mouse spleen at 3 microg/kg, iv administered as single dose observed at 20 to 40 mins by LC-MS/MS analysis; format: ADME, organism-based; conditions: in vivo, 0.003 mg/kg, time 20-40 min, dose 3 µg/kg
Summary of the method: (§5)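 Tracer microdose study in fed male C57BL/6 mice: single 3 μg/kg IV dose in 25% HP-BCD. Mice were killed by cervical dislocation, and spleen, ascending colon, skeletal muscle and plasma were sampled at 20 and 40 min.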

[43] = Drug distribution in C57BL/6 mouse plasma at 3 microg/kg, iv administered as single dose observed at 20 to 40 mins by LC-MS/MS analysis; format: ADME, organism-based; conditions: in vivo, 0.003 mg/kg, time 20-40 min, dose 3 µg/kg; summary of the method: as §5

Structure (SMILES): CC#C[C@@H](CC(=O)O)c1ccc(OCc2ccc(CN3CCC4(C=Cc5ccccc54)CC3)cc2)cc1 [LY2881835]
AUC at 1 h [1]: 218 ng·h/mL | Drug metabolism [2]: Metabolite_Detected | Drug metabolism [3]: Metabolite_Detected | Drug metabolism [4]: Metabolite_Detected | clearance [5]: 20.4 mL/min/kg | clearance [6]: 11.6 mL/min/kg | clearance [7]: 4.9 mL/min/kg | Vd [8]: 1.4 L/kg | Vd [9]: 0.4 L/kg | Vd [10]: 0.8 L/kg | half-life [11]: 2.1 h | Cmax [12]: 1100 ng/mL | Cmax [13]: 11200 ng/mL | Cmax [14]: 2860 ng/mL | Tmax [15]: 0.5 h | Tmax [16]: 0.25 h | Tmax [17]: 3 h | bioavailability [18]: 64% | bioavailability [19]: 74% | half-life [20]: 5.05 h | Drug metabolism [21]: Metabolite_Detected

Structure (SMILES): CC#C[C@@H](CC(=O)O)c1ccc(OCc2ccc(CN3CCC4(CC3)CN(C)c3ccccc34)cc2)cc1
AUC at 1 h [22]: 1030 ng·h/mL

Structure (SMILES): CC#C[C@@H](CC(=O)O)c1ccc(OCc2ccc(CN3CCC4(CCc5ccccc54)CC3)s2)cc1
Drug metabolism [23]: Metabolite_Detected | AUC at 1 h [24]: 898 ng·h/mL

Drug metabolism [25]: Metabolite_Detected | Drug metabolism [26]: Metabolite_Detected | Drug metabolism [27]: Metabolite_Detected | AUC at 1 h [28]: 4930 ng·h/mL | Drug metabolism [29]: Metabolite_Detected | Cmax [30]: 2000 ng/mL | Vd/F [31]: 244 L | Cmax [32]: 3780 ng/mL | Tmax [33]: 4 h | half-life [34]: 14.5 h | AUC(0-inf) [35]: 41400 ng·h/mL | Cmax [36]: 7950 ng/mL | Tmax [37]: 4 h | half-life [38]: 22.4 h | AUC(0-inf) [39]: 97300 ng·h/mL | Vd/F [40]: 358 L
Structure (SMILES): CC#C[C@@H](CC(=O)O)c1ccc(OCc2ccc(CN3CCCc4cccc(OC)c43)s2)cc1

Structure (SMILES): CC#C[C@@H](CC(=O)O)c1ccc(OCc2ccc(CN3CCC4(C=Cc5ccccc54)CC3)s2)cc1
AUC at 1 h [41]: 1060 ng·h/mL | Drug uptake [42]: Active | Drug uptake [43]: Active

Reference: ChEMBL document CHEMBL4765234 (J Med Chem, 2016)
